# Screening results deposited in PubChem BioAssay by several laboratories.
# An excerpt weighted towards active compounds, which were near 4.2% of everything screened.
# Ins promoter up = MIN6 insulin promoter up-regulation. MIN6 insulin promoter-GFP reporter, high-content imaging; hits give high values. z-score at 5 µM. 0.3% of 190,000 active;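 active = z-score above 3 at 5 µM with at least 500 cells counted in the well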
# WT yeast gro inh = growth inhibition of WT yeast, mitochondrial fusion screen. mitochondrial fusion phenotypic screen, WT strain. inhibition, % at 10 µM. 2.1% of 190,000 active. AID 1362; in the data active = inhibition above about 58%; tested in S. cerevisiae
# SKKanGAS inh = SKKanGAS growth inhibition; inhibition, % at 7.5 µM; S. pyogenes SKKanGAS, kanamycin growth, BacTiter-Glo, 6 h; 1.3% of 300,000 active;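 active = mean replicate score, as percent of positive control median, at least 50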;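 note: strain carries kanamycin resistance gene driven by streptokinase promoter and grows in 40 µg/ml kanamycin; loss of luminescence reflects streptokinase promoter inhibition or plain growth inhibition; 0% = median of DMSO wells and 100% = positive control at its reference dose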
# Autophagy HCS = alters autophagy in cells | MEF GFP-LC3 puncta imaging; test concentration mostly 10 µM | calls only at 10 µM (by protocol) | AID 463193 | 0.98% of 190,000 active;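 active = percentage of spot-positive cells more than 3 SD above its plate mean, without a fluorescence outlier flag or 80% toxicity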;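 note: spot-positive cell cutoff set from DMSO-treated cells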
# Cl transport mod = modulates chloride dependent transport by human KCC2; KCC2 cells, thallium flux FluoZin-2 fluorescence; B-score of Tl+ flux slope (higher = more flux/activation; lower = inhibition) at 10 µM; 2.2% of 190,000 active;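 active = thallium flux slope and its plate-corrected score both differing from the plate sample mean at a set confidence after two filtering rounds, in either direction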;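 note: slope of fluorescence scaled to starting intensity during 10 to 20 s after thallium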
# Rad51 HR inh = blocks human Rad51 in homologous recombination | Q06609 | hRad51 DNA strand exchange, fluorescence dequenching | inhibition, % at 10 µM | 0.085% of 200,000 active | AID 1385;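 active = inhibition above 40% at the single screening dose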;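 note: 0% = DMSO control wells and 100% = blanks with heterologous ssDNA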
# Target sequence (Q06609 whole entry, looked up): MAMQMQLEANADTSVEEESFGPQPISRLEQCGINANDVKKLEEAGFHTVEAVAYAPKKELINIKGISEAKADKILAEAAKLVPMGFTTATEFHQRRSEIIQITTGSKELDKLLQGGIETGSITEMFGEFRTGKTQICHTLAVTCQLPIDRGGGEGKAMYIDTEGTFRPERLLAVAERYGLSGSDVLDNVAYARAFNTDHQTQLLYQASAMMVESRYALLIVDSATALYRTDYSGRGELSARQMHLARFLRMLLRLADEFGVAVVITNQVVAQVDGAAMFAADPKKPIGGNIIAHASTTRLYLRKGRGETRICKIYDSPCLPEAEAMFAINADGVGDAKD
#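 Test system: preformed human Rad51 ssDNA filaments; also added: Donor/quencher-labelled 47-bp dsDNA substrate; doses: 10 µM final, single point; times: 37 °C 15-min filament assembly, 30-min compound preincubation, 15-min exchange; detection: FRET fluorescence dequenching, excitation 485 nm, emission 520 nm; read-out basis: Fluorescence-based percent inhibition, control- and blank-normalised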
# Numbers without * were called inactive; i = inactive; ? = inconclusive; . = no result given; + = active, no number.
SMILES,Ins promoter up,WT yeast gro inh,SKKanGAS inh,Autophagy HCS,Cl transport mod,Rad51 HR inh
O=C(Nc1ccon1)c1cccc(S(=O)(=O)N2CCCCC2)c1,3.5*,-2,-3,i,0.79,.
CCCCCc1ccc(OCCCC[n+]2ccccc2)c(CCCCC)c1,?,86*,?,i,-0.095,31
CCOC(=O)c1cnc2ccc(OCC)cc2c1N1CCN(c2ccccc2OC)CC1,-2.4,79*,26,i,-0.047,-3
Fc1cccc(/C=N/NC(=S)Nc2ccccc2Cl)c1,-0.81,11,-2,i,41*,3
COc1ccc(/C=C2/SC(=S)NC2=O)cc1OCc1ccccc1,.,.,26,.,.,.
Nc1sc(-c2ccccc2)cc1C(=O)N/N=C/c1ccc(Cl)cc1,-0.42,.,95*,.,-0.71,-9
COc1ccc(NC(=O)CN2CCCCCC2)cc1OC,.,.,-11,.,.,.
CCn1c(=O)c2sccc2n(CC(=O)NCCC2=CCCCC2)c1=O,.,.,1,.,.,.
CCOc1ccc(NC(=O)Cn2c(=O)oc3ccccc32)cc1,3.6*,-8,-11,i,0.16,-1
O=C1CCCc2cc3c(cc21)CC1(C3)Cc2cc3c(cc2C1)C(=O)CCC3,0.08,.,17,.,0.33,3
CC(C)OC(=O)Nc1ccc2c(c1)N(C(=O)CCN1CCOCC1)c1ccccc1CC2,.,-11,-5,i,.,5
O=C(CNc1cccc2ccccc12)N/N=C/C(Br)=C/c1ccccc1,0.15,72*,-9,i,-0.5,-12
Cc1ccc(CNC(=O)C2CCN(S(=O)(=O)c3cnc[nH]3)CC2)cc1,0.46,3,-4,i,.,-7
CN1CC=C2C(C#N)=C(N)C(C#N)(C#N)C(c3ccsc3)C2C1 (stereo not drawn),.,19,3,i,-0.18,-4
Nc1c(S(=O)(=O)c2cccc(Cl)c2)c2nc3ccccc3nc2n1/N=C/c1ccc(O)c(O)c1,-0.9,-4,95*,i,-0.35,0
CCCc1nnc(NC(=O)c2cccnc2)s1,0.17,.,-3,.,0.36,7
CNC(=O)NC(=O)CSc1nc2sccc2c(=O)n1-c1ccccc1,.,.,1,.,.,.
Cc1cccc(-c2cc(C(=O)N3CCCc4ccccc43)c3ccccc3n2)c1,2.7,39,5,i,-0.95,1
CC1CCN(c2ccccc2NC(=S)NC(=O)C(C)(C)C)CC1,-1.5,78*,58*,i,1.6,-14
COc1ccc(C2/C=C\CN(C(=O)c3ccccc3)CC(=O)N2Cc2ccc(F)cc2)cc1 (stereo not drawn),.,.,68*,.,1,-3
C/C(=N\NC(=O)c1cccc2ccccc12)c1ccccn1,.,.,79*,.,.,.
O=C(N/N=C/c1sc2ccccc2c1O)c1ccccc1,-0.14,-3,90*,i,i,-223
C=CCn1c(SCC(=O)c2c(N)n(CCC)c(=O)n(C)c2=O)nnc1-c1ccncc1,-0.6,-8,-1,i,0.01,3
COc1ccc(C2/C=C\CN(C(=O)OCc3ccccc3)CC(=O)N2Cc2ccc(F)cc2)cc1 (stereo not drawn),.,.,6,.,-2.2,-6
COc1cccc(OC)c1C(=O)Nc1ccncc1,.,.,-3,.,.,.
SMILES,Ins promoter up,WT yeast gro inh,SKKanGAS inh,Autophagy HCS,Cl transport mod,Rad51 HR inh
FC(F)(F)c1ccncc1-c1nnnn1-c1ccc(Cl)cc1,0.27,.,-12,.,-0.56,-18
O=C(c1ccc2c(c1)OCO2)N1CCCC1,8.9*,20,-3,i,0.65,-11
CCCCNC(=S)NC(=O)c1ccc([N+](=O)[O-])cc1,0.04,15,1,i,21*,.
CSCCCNC(=S)Nc1cccc(S(=O)(=O)NC2=NCCC2)c1,0.08,-18,15,+,0.38,5
CCc1ccc2c(Cl)c(C(=O)N/N=C/c3c[nH]c4ccccc34)sc2c1,0.36,40,69*,i,-0.25,.
CCOC(=O)C(=NC(C)CC)NNc1ccc(Br)cc1 (stereo not drawn),-1.3,70*,1,i,-0.15,.
C=CCN1C(=O)S/C(=C\c2ccc(N3CCOCC3)cc2C)C1=O,0.61,-6,-3,+,-0.54,-10
COc1ccc(C(=O)N2C(=S)NC(=O)/C2=C\c2ccc(C)cc2)cc1,0.87,-2,21,i,7.9*,-30
O=C(Nc1cccc(Cl)c1)c1cc(N=Nc2ccc([N+](=O)[O-])cc2Cl)ccc1O,-0.18,.,-2,.,11*,10
Cc1cccc(C(C)C)c1NC(=O)Cc1ccc(S(=O)(=O)N2CCOCC2)s1,.,.,-4,.,.,.
OC(CNCc1ccccn1)c1ccccc1 (stereo not drawn),1.6,-12,0,i,-0.21,-4
